According to ChEMBL document CHEMBL2040785, “Regioselective synthesis and antimicrobial studies of ester linked 1,4-disubstituted 1,2,3-bistriazoles” (2012):
In brackets after ≈: the same amount, converted by molar mass.

Key:
Type in all cases: functional
Escherichia coli = assay: Antibacterial activity against Escherichia coli MTCC 7443 after 24 hrs by serial dilution method; settings: MTCC 7443, 24 h
In short: (§1)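 Tube serial dilution MIC. Compounds held as 100 µg/ml stocks and serially diluted in tubes of 1 ml sterile double strength nutrient broth to 50–3.12 µg/ml. Each tube was inoculated with 100 µL of bacterial suspension in sterile saline. Incubation at 37 ± 1 °C for 24 h. Norfloxacin was the reference drug and DMSO the solvent control.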

Bacillus subtilis = assay: Antibacterial activity against Bacillus subtilis MTCC 441 after 24 hrs by serial dilution method; settings: MTCC 441, 24 h; in short: as §1
Aspergillus niger = assay: Antifungal activity against Aspergillus niger MTCC 282 after 120 hrs by serial dilution method; settings: MTCC 282, 120 h
In short: (§2)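 Tube serial dilution MIC in Sabouraud dextrose broth. Stocks of 100 µg/ml were diluted in 1 ml sterile medium to 50–3.12 µg/ml, and each tube was inoculated with 100 µL of fungal suspension in sterile saline. Incubation at 25 ± 1 °C, 48 h for C. albicans and 120 h for A. niger. Fluconazole was the reference drug and DMSO the solvent control.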

Candida albicans = assay: Antifungal activity against Candida albicans MTCC 183 after 48 hrs by serial dilution method; settings: MTCC 183, 48 h; in short: as §2

Row | Structure (SMILES) | MIC (Escherichia coli) | MIC (Bacillus subtilis) | MIC (Aspergillus niger) | MIC (Candida albicans)
1 | O=C(CC(=O)OCc1cn(Cc2ccccc2)nn1)OCc1cn(Cc2ccccc2)nn1 | 28 µM (≈ 12.5 µg/mL) | 28 µM (≈ 12.5 µg/mL) | 14 µM (≈ 6.25 µg/mL) | 14 µM (≈ 6.25 µg/mL)
2 | O=C(CC(=O)OCc1cn(CCc2ccccc2)nn1)OCc1cn(CCc2ccccc2)nn1 | 26.3 µM (≈ 12.5 µg/mL) | 26.3 µM (≈ 12.5 µg/mL) | 26.3 µM (≈ 12.5 µg/mL) | 26.3 µM (≈ 12.5 µg/mL)
3 | O=C(CCC(=O)OCc1cn(Cc2ccccc2)nn1)OCc1cn(Cc2ccccc2)nn1 | 27.1 µM (≈ 12.5 µg/mL) | 27.1 µM (≈ 12.5 µg/mL) | 27.1 µM (≈ 12.5 µg/mL) | 13.5 µM (≈ 6.22 µg/mL)
4 | O=C(CCC(=O)OCc1cn(CCc2ccccc2)nn1)OCc1cn(CCc2ccccc2)nn1 | 12.8 µM (≈ 6.25 µg/mL) | 25.6 µM (≈ 12.5 µg/mL) | 25.6 µM (≈ 12.5 µg/mL) | 12.8 µM (≈ 6.25 µg/mL)
5 | O=C(CCCC(=O)OCc1cn(Cc2ccccc2)nn1)OCc1cn(Cc2ccccc2)nn1 | 26.3 µM (≈ 12.5 µg/mL) | 26.3 µM (≈ 12.5 µg/mL) | 26.3 µM (≈ 12.5 µg/mL) | 13.5 µM (≈ 6.41 µg/mL)
6 | O=C(CCCC(=O)OCc1cn(CCc2ccccc2)nn1)OCc1cn(CCc2ccccc2)nn1 | 24.9 µM (≈ 12.5 µg/mL) | 24.9 µM (≈ 12.5 µg/mL) | 24.9 µM (≈ 12.5 µg/mL) | 24.9 µM (≈ 12.5 µg/mL)
7 | O=C(CCCCC(=O)OCc1cn(Cc2ccccc2)nn1)OCc1cn(Cc2ccccc2)nn1 | 12.8 µM (≈ 6.25 µg/mL) | 25.6 µM (≈ 12.5 µg/mL) | 12.8 µM (≈ 6.25 µg/mL) | 12.8 µM (≈ 6.25 µg/mL)
8 | O=C(CCCCC(=O)OCc1cn(CCc2ccccc2)nn1)OCc1cn(CCc2ccccc2)nn1 | 24.2 µM (≈ 12.5 µg/mL) | 24.2 µM (≈ 12.5 µg/mL) | 24.2 µM (≈ 12.5 µg/mL) | 12.1 µM (≈ 6.25 µg/mL)
9 | O=C(OCc1cn(Cc2ccccc2)nn1)c1cccc(C(=O)OCc2cn(Cc3ccccc3)nn2)n1 | 12.3 µM (≈ 6.27 µg/mL) | 12.3 µM (≈ 6.27 µg/mL) | 24.6 µM (≈ 12.5 µg/mL) | 12.3 µM (≈ 6.27 µg/mL)
10 | O=C(OCc1cn(CCc2ccccc2)nn1)c1cccc(C(=O)OCc2cn(CCc3ccccc3)nn2)n1 | 23.3 µM (≈ 12.5 µg/mL) | 23.3 µM (≈ 12.5 µg/mL) | 23.3 µM (≈ 12.5 µg/mL) | 23.3 µM (≈ 12.5 µg/mL)
11 | O=C(OCc1cn(CCc2ccccc2)nn1)c1cccc(C(=O)OCc2cn(CCc3ccccc3)nn2)c1 | 23.3 µM (≈ 12.5 µg/mL) | 23.3 µM (≈ 12.5 µg/mL) | 23.3 µM (≈ 12.5 µg/mL) | 23.3 µM (≈ 12.5 µg/mL)
12 | O=C(OCc1cn(CCc2ccccc2)nn1)c1ccc(C(=O)OCc2cn(CCc3ccccc3)nn2)cc1 | 23.3 µM (≈ 12.5 µg/mL) | 23.3 µM (≈ 12.5 µg/mL) | 23.3 µM (≈ 12.5 µg/mL) | 23.3 µM (≈ 12.5 µg/mL)
13 | OC(Cn1cncn1)(Cn1cncn1)c1ccc(F)cc1F [FLUCONAZOLE] | – | – | 10.2 µM (≈ 3.12 µg/mL) | 10.2 µM (≈ 3.12 µg/mL)
14 | CCn1cc(C(=O)O)c(=O)c2cc(F)c(N3CCNCC3)cc21 [NORFLOXACIN] | 9.8 µM (≈ 3.13 µg/mL) | 9.8 µM (≈ 3.13 µg/mL) | – | –
